From ChEMBL document CHEMBL5260797, “N-(1-Benzyl-3,5-dimethyl-1H-pyrazol-4-yl)benzamides: Antiproliferative Activity and Effects on mTORC1 and Autophagy” (ACS Med Chem Lett, 2017)
Converted amounts (≈) assume the structure as drawn. The source made the active and inactive calls. The rule behind the calls is not given here.

Assays:
ARPE-19 [1] = assay: Induction of autophagy in human ARPE-19 cells assessed as increase in LC3-labeled punctae at 25 uM measured after 4 hrs by immunofluorescence analysis relative to control; format: functional, cell-based
How it was run: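 ARPE-19 cells treated 4 h at 25 μM in complete medium without starvation, or with DMSO. LC3 punctae detected by immunofluorescence, with CD63 as late endosomal/lysosomal marker.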

ARPE-19 [2] = assay: Inhibition of autophagy in human ARPE-19 cells assessed as fold decrease in LC3 turnover at 10 uM pretreated for 30 mins with cells followed by incubation for 4 hrs under starvation condition by Western blot analysis; settings: time 4.5 hrs
ARPE-19 [3] = assay: Induction of autophagy in human ARPE-19 cells assessed as fold increase in LC3 turnover at 50 uM measured after 4 hrs by Western blot analysis; format: functional
How it was run: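 ARPE-19 human retinal pigment epithelial cells exposed 4 h to compound or DMSO in complete medium without starvation. LC3 conversion read by Western blot as LC3-II/actin ratio and expressed as fold increase over DMSO control, n = 3.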

[4] = Cytotoxicity against human ARPE-19 cells assessed as cell viability measured after 72 hrs by MTT assay; format: toxicity, cell-based
mTORC1 (Homo sapiens) [5] = molecular target: T1, mTORC1 (Homo sapiens) (UniProt P42345+Q8N122+Q9BVC4); assay: Inhibition of mTORC1 reactivation in human ARPE-19 cells assessed as reduction of P70 phosphorylation at 10 uM preincubated for 4 hrs under starvation/refeed condition measured after 1 hr in complete medium by Western blot analysis; format: cell-based; settings: time 5.0 hrs
T1 sequence (Q8N122 whole entry, looked up, other chains not shown): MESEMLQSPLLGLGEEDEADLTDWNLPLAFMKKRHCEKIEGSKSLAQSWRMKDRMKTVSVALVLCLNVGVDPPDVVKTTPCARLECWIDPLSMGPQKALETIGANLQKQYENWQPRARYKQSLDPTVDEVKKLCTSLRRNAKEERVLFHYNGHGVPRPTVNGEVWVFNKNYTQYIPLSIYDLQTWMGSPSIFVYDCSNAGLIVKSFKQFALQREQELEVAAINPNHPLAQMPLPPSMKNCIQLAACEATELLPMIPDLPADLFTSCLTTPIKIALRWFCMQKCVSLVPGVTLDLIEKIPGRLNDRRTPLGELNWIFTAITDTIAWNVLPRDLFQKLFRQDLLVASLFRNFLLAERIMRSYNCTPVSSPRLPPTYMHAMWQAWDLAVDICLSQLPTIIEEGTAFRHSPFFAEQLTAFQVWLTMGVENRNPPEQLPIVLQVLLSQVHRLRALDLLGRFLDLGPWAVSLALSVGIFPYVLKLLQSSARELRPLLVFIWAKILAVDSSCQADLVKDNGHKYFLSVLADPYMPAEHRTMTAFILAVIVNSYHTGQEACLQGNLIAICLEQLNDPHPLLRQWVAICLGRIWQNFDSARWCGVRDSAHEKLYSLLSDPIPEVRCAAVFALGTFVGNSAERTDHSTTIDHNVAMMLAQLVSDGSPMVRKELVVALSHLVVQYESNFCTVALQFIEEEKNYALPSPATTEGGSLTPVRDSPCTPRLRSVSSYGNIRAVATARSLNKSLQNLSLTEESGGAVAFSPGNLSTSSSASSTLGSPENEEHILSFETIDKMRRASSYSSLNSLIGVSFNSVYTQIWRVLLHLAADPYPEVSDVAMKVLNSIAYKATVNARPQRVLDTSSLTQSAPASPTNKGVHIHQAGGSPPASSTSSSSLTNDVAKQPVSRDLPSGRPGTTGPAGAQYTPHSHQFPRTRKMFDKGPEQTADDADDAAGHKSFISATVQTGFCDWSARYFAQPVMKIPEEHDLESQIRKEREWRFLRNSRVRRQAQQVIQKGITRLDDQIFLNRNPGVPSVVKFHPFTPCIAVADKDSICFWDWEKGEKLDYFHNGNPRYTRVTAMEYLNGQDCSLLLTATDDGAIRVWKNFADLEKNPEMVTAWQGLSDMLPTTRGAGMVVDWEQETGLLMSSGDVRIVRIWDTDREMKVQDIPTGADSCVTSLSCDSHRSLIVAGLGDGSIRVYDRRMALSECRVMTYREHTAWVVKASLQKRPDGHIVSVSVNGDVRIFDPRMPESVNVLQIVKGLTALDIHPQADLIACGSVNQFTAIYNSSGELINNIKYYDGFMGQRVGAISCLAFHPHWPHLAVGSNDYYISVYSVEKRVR
T1 sequence (Q9BVC4 whole entry, looked up, other chains not shown): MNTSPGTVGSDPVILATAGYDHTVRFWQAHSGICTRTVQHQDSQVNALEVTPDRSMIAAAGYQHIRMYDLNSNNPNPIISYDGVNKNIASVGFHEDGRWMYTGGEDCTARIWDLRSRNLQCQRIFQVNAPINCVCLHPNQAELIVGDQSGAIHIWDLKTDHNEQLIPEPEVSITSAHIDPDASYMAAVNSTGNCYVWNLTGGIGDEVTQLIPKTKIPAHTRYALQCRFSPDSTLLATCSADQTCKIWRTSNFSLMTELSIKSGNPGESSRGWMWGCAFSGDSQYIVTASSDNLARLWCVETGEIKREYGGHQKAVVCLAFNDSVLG
How it was run: (§1)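 ARPE-19 cells starved 4 h in EBSS, then refed 1 h in complete medium with 10 μM compound or DMSO. mTORC1 reactivation read by Western blot as phosphorylation of P70 and 4EBP1.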

MIA PaCa-2 = assay: Antiproliferative activity against human MIA PaCa-2 cells assessed as cell viability measured after 72 hrs by MTT assay; format: functional, cell-based; settings: MIA PaCa-2, 72 h
How it was run: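 MIA PaCa-2 pancreatic cancer cells; EC50 values determined in triplicate.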

ARPE-19 [6] = assay: Induction of autophagy in human ARPE-19 cells assessed as increase in LC3-2 conversion at 10 uM measured after 4 hrs by Western blot analysis; format: functional, cell-based
How it was run: (§2)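 ARPE-19 cells treated 4 h in complete medium without starvation with increasing concentrations (10, 25, 50 μM) or DMSO. LC3 detected by Western blot; LC3-II/actin ratio expressed as fold increase over DMSO control, n = 3.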

ARPE-19 [7] = assay: Induction of autophagy in human ARPE-19 cells assessed as LC3 accumulation at 25 to 50 uM measured after 4 hrs under refeed condition by immunofluorescence analysis; format: functional, cell-based; settings: dose 25-50 µM
ARPE-19 [8] = assay: Induction of autophagy in human ARPE-19 cells assessed as appearance of LC3 non-uniformed shapes at 25 uM pretreated for 30 mins with cells followed by incubation for 4 hrs under starvation condition by immunofluorescence analysis; format: functional, cell-based; settings: time 4.5 hrs
How it was run: (§3)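 ARPE-19 cells starved 4 h in EBSS with 25 μM compound or DMSO. LC3-labeled structures imaged by immunofluorescence, with CD63 as late endosomal/lysosomal marker.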

[9] = Thermodynamic aqueous solubility of the compound at pH 7.4 measured after 48 hrs by UV-spectrometry method; format: physicochemical; settings: read-out: Therm_solubility
ARPE-19 [10] = assay: Induction of autophagy in human ARPE-19 cells assessed as decrease in LC3-2/actin ratio at 10 uM pretreated for 30 mins with cells followed by incubation for 4 hrs under starvation condition by Western blot analysis; format: functional, cell-based; settings: time 4.5 hrs
How it was run: (§4)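 ARPE-19 cells pretreated 30 min at 10 μM (or DMSO). Then 4 h with compound in EBSS starvation medium, or in EBSS with 100 nM bafilomycin. LC3-II/actin quantified by Western blot as fold of DMSO control, n = 3.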

[11] = Metabolic stability in mouse plasma assessed as parent compound remaining measured after 6 hrs by LC-MS/MS analysis; format: ADME, cell-free; settings: read-out: Stability
mTORC1 (Homo sapiens) [12] = molecular target: T1, mTORC1 (Homo sapiens); assay: Inhibition of mTORC1 in human ARPE19 cells measured after 4 hrs by Western blot analysis; format: cell-based; settings: ARPE-19, dose 10-50 µM
How it was run: (§5)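 ARPE-19 cells treated 4 h without starvation with increasing concentrations or DMSO. Basal mTORC1 activity measured by Western blot as phosphorylated P70/total P70, with DMSO set to 100%.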

mTORC1 (Homo sapiens) [13] = molecular target: T1, mTORC1 (Homo sapiens); assay: Inhibition of mTORC1 in human ARPE19 cells at 10 to 50 uM measured after 4 hrs by Western blot analysis related to control; format: cell-based; settings: ARPE-19, dose 10-50 µM; how it was run: as §5
ARPE-19 [14] = assay: Induction of autophagy in human ARPE-19 cells assessed fold increase in LC3 turnover at 10 uM pretreated measured after 1 hr under refeed condition by Westernblot analysis; format: functional
How it was run: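 ARPE-19 cells pretreated 30 min with 10 μM compound or DMSO, starved 4 h in EBSS, then refed 1 h in complete medium with compound or DMSO. LC3-II/actin quantified by Western blot and expressed as fold increase over DMSO control, n = 3.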

ARPE-19 [15] = assay: Reduction in autophagic flux in human ARPE-19 cells at 25 uM incubated for 4 hrs in complete medium in presence of bafilomycin; format: functional, cell-based
How it was run: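 ARPE-19 cells in full medium with 100 nM bafilomycin plus compound or DMSO. Autophagic flux read as LC3-II by Western blot.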

ARPE-19 [16] = assay: Induction of autophagy in human ARPE-19 cells assessed as increase in LC3-2 conversion measured after 4 hrs by Western blot analysis; format: functional, cell-based; settings: dose 25-50 µM; how it was run: as §2
mTORC1 (Homo sapiens) [17] = molecular target: T1, mTORC1 (Homo sapiens); assay: Inhibition of mTORC1 in human ARPE19 cells assessed as decrease in P70/total P70 phosphorylation level at 10 uM measured after 4 hrs by Western blot analysis; format: cell-based; settings: ARPE-19; how it was run: as §5
mTORC1 (Homo sapiens) [18] = molecular target: T1, mTORC1 (Homo sapiens); assay: Inhibition of mTORC1 reactivation in human ARPE-19 cells at 25 to 50 uM preincubated for 4 hrs under starvation/refeed condition measured after 1 hr in complete medium by Western blot analysis; format: cell-based; settings: dose 25-50 µM, time 5.0 hrs
[19] = Metabolic stability in human plasma assessed as parent compound remaining measured after 24 hrs by LC-MS/MS analysis; format: ADME, cell-free; settings: read-out: Stability
ARPE-19 [20] = assay: Induction of autophagy in human ARPE-19 cells assessed as increase in LC3-2 conversion at 25 to 50 uM measured after 4 hrs by Western blot analysis; format: functional, cell-based; settings: dose 25-50 µM; how it was run: as §2
ARPE-19 [21] = assay: Induction of autophagy in human ARPE-19 cells assessed as LC3 enlarged structures at 25 uM pretreated for 30 mins with cells followed by incubation for 4 hrs under starvation condition by immunofluorescence analysis; format: functional, cell-based; settings: time 4.5 hrs; how it was run: as §3
mTORC1 (Homo sapiens) [22] = molecular target: T1, mTORC1 (Homo sapiens); assay: Inhibition of mTORC1 reactivation in human ARPE-19 cells assessed as reduction of 4E-BP1 phosphorylation at 10 uM preincubated for 4 hrs under starvation/refeed condition measured after 1 hr in complete medium by Western blot analysis; format: cell-based; settings: time 5.0 hrs; how it was run: as §1
[23] = Metabolic stability in mouse plasma assessed as parent compound remaining measured after 24 hrs by LC-MS/MS analysis; format: ADME, cell-free; settings: read-out: Stability
ARPE-19 [24] = assay: Induction of autophagy in human ARPE-19 cells assessed as appearance of abnormal punctae at 25 uM measured after 1 hr under starvation/refeed condition by immunofluorescence analysis; format: functional, cell-based
How it was run: (§6)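 ARPE-19 cells starved 4 h in EBSS, then refed 1 h in complete medium containing 25 μM compound or DMSO. LC3 punctae imaged by immunofluorescence, with CD63 co-stain.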

ARPE-19 [25] = assay: Induction of autophagy in human ARPE-19 cells assessed as LC3 level at 25 uM measured after 4 hrs under starvation/refeed condition by immunofluorescence analysis; format: functional, cell-based; how it was run: as §6
[26] = Metabolic stability in human plasma assessed as parent compound remaining measured after 6 hrs by LC-MS/MS analysis; format: ADME, cell-free; settings: read-out: Stability
ARPE-19 [27] = assay: Induction of autophagy in human ARPE-19 cells assessed as decrease in LC3-2/actin ratio at 10 uM pretreated for 30 mins with cells followed by incubation for 4 hrs under starvation condition in presence of bafilomycin by Western blot analysis; format: functional, cell-based; settings: time 4.5 hrs; how it was run: as §4

SMILES: CNC(=O)c1cccc(Cn2nc(C)c(NC(=O)c3ccc(COc4ccc(C(F)(F)F)cc4C)cc3)c2C)c1
- Activity (ARPE-19 [1]): Active
- fold change (FC) (ARPE-19 [2]): 1.7
- fold change (FC) (ARPE-19 [3]): 3.3
- EC50 at 72 h [4]: 7.1 µM
- Activity (mTORC1 (Homo sapiens) [5]): Active
- EC50 (MIA PaCa-2): 0.62 µM
- Activity (ARPE-19 [6]): Active
- Activity (ARPE-19 [7]): Active
- Activity (ARPE-19 [8]): Active
- solubility thermodynamic at 48 h [9]: 166 µM (≈ 91.4 µg/mL)
- Activity (ARPE-19 [10]): Active
- remaining at 6 h [11]: 88%
- inhibition (mTORC1 (Homo sapiens) [12]): Dose-Dependent Effect
- inhibition (mTORC1 (Homo sapiens) [13]): 78%
- fold change (FC) (ARPE-19 [14]): 1.7
- Activity (ARPE-19 [15]): inactive
- Activity (ARPE-19 [16]): Dose-Dependent Effect
- inhibition (mTORC1 (Homo sapiens) [17]): Active
- Activity (mTORC1 (Homo sapiens) [18]): Active
- remaining at 24 h [19]: 100%
- Activity (ARPE-19 [20]): Active
- Activity (ARPE-19 [21]): Active
- Activity (mTORC1 (Homo sapiens) [22]): Active
- remaining at 24 h [23]: 93%
- Activity (ARPE-19 [24]): Active
- Activity (ARPE-19 [25]): Active
- remaining at 6 h [26]: 98%
- Activity (ARPE-19 [27]): inactive
